# From PubChem
# Rows were chosen to be rich in hits. Some 1.9% of all compounds tested hit in one or more screens of this group.
# M5 antag = blocks acetylcholine activation of human M5 receptor. inhibition, % at 3 µM. CHO-hM5 cells, Fluo-8 calcium fluorescence, ACh EC80. hit rate 0.59% among 360,000. P08912;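 active means inhibition above a per-plate cutoff, the mean of that plate's test compounds plus 3 SD, cut at about 27% in these data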;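 further: 0% = acetylcholine EC80 with DMSO and 100% = DMSO without agonist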
# CHRM4 antagonist = CHRM4 antagonism in calcium assay; P08173; CHO-hM4 cells, ACh EC80, Fluo-8 calcium fluorescence; inhibition, % at 3 µM; hit rate 0.73% among 360,000;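 active means inhibition above its plate's cutoff, the mean inhibition of sample wells plus 3 SD, cut at about 27% in these data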;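 further: 0% = acetylcholine EC80 with DMSO and 100% = DMSO without agonist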
# Target sequence (P08173 whole entry, looked up): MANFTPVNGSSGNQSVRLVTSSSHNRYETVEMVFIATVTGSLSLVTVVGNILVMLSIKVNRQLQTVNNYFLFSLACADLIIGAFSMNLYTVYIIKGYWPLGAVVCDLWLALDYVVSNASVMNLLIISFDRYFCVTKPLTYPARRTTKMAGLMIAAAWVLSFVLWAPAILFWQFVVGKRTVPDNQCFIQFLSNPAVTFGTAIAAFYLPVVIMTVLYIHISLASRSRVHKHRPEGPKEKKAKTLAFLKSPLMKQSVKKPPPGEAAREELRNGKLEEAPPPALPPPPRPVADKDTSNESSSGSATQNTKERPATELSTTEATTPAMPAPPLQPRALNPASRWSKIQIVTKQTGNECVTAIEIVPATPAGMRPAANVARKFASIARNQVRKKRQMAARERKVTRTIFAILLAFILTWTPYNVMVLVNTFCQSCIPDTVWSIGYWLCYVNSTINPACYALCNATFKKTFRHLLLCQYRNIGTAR
# CHRM5 PAM = potentiates acetylcholine response at human M5 receptor; P08912; AID 624038; activation, % at 3 µM; hit rate 0.3% among 360,000; CHO-K1 hM5, Fluo-8 calcium, ACh EC20 PAM; 0% = ACh EC20, 100% = ACh EC100;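 active means activation above the run cutoff, the mean activation of all test compounds plus 3 SD, cut at about 18% in these data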
#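 Measured by: Fluo-8 calcium fluorescence; material: human M5 receptor in CHO-K1 cells; schedule: Post-acetylcholine fluorescence recording 140 s; benchmarks: low control EC20 acetylcholine (0%), high control EC100 acetylcholine (100%); read-out: Max/basal fluorescence ratio as % of EC20–EC100 ACh window; compound: single dose, 3 µM nominal final test concentration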
# M4 ag = agonists of human muscarinic M4 receptor (CHRM4); CHO-K1 hM4/Gqi5, Fluo-8 calcium fluorescence; vehicle 0%, full acetylcholine response 100%; hit rate 0.14% among 360,000; activation, % at 3 µM; AID 624127; P08173;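 active means activation above the run mean over all test wells plus 3 SD, cut at about 32% in these data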;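 further: peak over basal fluorescence ratio per well then scaled between controls; 0% = DMSO wells and 100% = acetylcholine at EC100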
# CHRM5 agonist = CHRM5 agonism in calcium assay; CHO-K1 hM5 cells, Fluo-8 calcium fluorescence; 0% DMSO wells, 100% maximal acetylcholine response; activation, % at 3 µM; P08912; hit rate 0.19% among 360,000; AID 624037;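 active means activation above the run's mean over test compounds plus 3 SD, cut at about 23% in these data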;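 further: signal is peak over basal fluorescence ratio across the kinetic read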
# CHRM4 PAM = positive allosteric modulators of human muscarinic M4 receptor; CHO-K1 hM4/Gqi5, Fluo-8 calcium fluorescence, ACh EC20; 0% = ACh EC20, 100% = maximal ACh; activation, % at 3 µM; hit rate 0.4% among 360,000; AID 624126;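 active means activation above its plate's cutoff, the mean activation of sample wells plus 3 SD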
# An asterisk follows results filed as active.
SMILES,M5 antag,CHRM4 antagonist,CHRM5 PAM,M4 ag,CHRM5 agonist,CHRM4 PAM
OC(C#CCCN1CCCCC1)(c1ccccc1)c1ccccc1,99.5*,94.5*,-31.9,0.9,-20.1,-17.2
COc1ccc(OCC(=O)N/N=C/c2ccc(N(C)C)cc2)cc1,20.5,-2.6,-4.2,1.0,-2.4,21.6*
CC(=O)C[C@H](O)CC(=O)[C@H]1OC(=O)CC/C=C\Cc2ccccc21,-7.0,-2.9,6.3,2.0,3.9,25.3*
CCN1CCN(CC(=O)N2N=C(c3cccs3)CC2c2ccc(OC)c(OC)c2)C(=O)C1=O (stereo unspecified),6.0,-11.9,6.1,0.5,-2.1,0.6
Cc1nc(C(F)(F)F)ccc1C(=O)N1CCC1(C)C(=O)NS(=O)(=O)c1c(C)noc1C (stereo unspecified),-8.7,-8.6,3.7,1.1,0.8,7.3
O=C(CC1CCC1)Nc1cccc2c([N+](=O)[O-])cccc12,27.5*,7.8,-11.2,0.4,-6.7,-10.6
Cc1nn(C)c(C)c1N1C(=O)c2cccc3c(N)ccc(c23)C1=O,27.9*,28.0*,-15.0,82.1*,37.5*,-32.0
COc1cccc(Nc2nc(C(N)Cc3ccc(C(F)(F)F)cc3)cs2)n1 (stereo unspecified),9.3,12.3,6.0,8.6,3.6,14.7
CCCCCn1c(=O)[nH]c2cc(C(=O)NCCN3CCCCC3C)ccc2c1=O (stereo unspecified),14.8,9.8,-7.9,0.8,-5.4,-7.8
COc1ccccc1C(CNc1ncnc2sc(C)c(C)c12)N(C)C (stereo unspecified),57.2*,6.0,-15.2,1.9,-7.5,-14.7
O=C(NCc1ccc(F)cc1)c1cccc2c1C(=O)c1ccc(N3CCC(Cc4ccccc4)CC3)cc1S2(=O)=O,4.6,4.4,4.9,1.2,1.9,1.5
Cc1cccc(C)c1C(=NCCN(C)C)c1ccccc1,47.6*,11.4,-31.3,2.5,-18.1,-44.0
CCOC(=O)Cn1c(=O)oc2cc(S(=O)(=O)NCCc3ccc(C)cc3)ccc21,5.0,-4.3,-5.7,6.8,3.0,-5.9
O=C(CSc1ccc2ccccc2n1)NCCC1=CCCCC1,30.5*,-11.8,-13.4,-1.5,-7.7,-6.4
CC(C)C(C(=O)Nc1ccccc1F)N1C(=O)c2ccccc2C1=O (stereo unspecified),-8.9,0.9,19.9*,0.3,8.1,3.7
Cc1cc2c3c([nH]c2cc1S(=O)(=O)NCc1ccc(CN2CCCCCC2)o1)CCCC3=O,0.9,68.2*,-2.8,0.3,-10.8,-27.3
Cc1ccc(CNc2ncnc3cc(Cl)ccc23)cc1,35.2*,12.1,-18.3,12.8,1.5,-10.8
CCN(CC)S(=O)(=O)c1ccc(N2CCOCC2)c(NC(=O)c2cccc3ccccc23)c1,14.2,30.2*,-13.3,14.1,1.6,-23.9
NCc1csc(NC(=O)Nc2cccc(C(F)(F)F)c2)n1,0.6,-7.7,4.8,0.3,-0.4,12.3
Cc1ccc(C(C)C)c(OCCn2ccnc2C)c1,57.4*,51.5*,-17.5,5.2,-7.5,-17.5
CCCCCn1nnc2c(=O)oc3ccccc3c21,-0.4,-5.4,3.5,2.4,-2.1,28.3*
Cc1cc(-c2cc(-c3ccccc3)on2)nc(NCC2CC2)n1,-1.9,-6.2,0.9,-0.8,-1.4,28.6*
O=c1[nH][nH]c2c1[C@H](CCc1cccc(Cl)c1)O[C@H](C1CCCC1)C2,1.6,-23.1,-4.5,0.7,3.5,7.3
COc1ccc(/C=C(/NC(=O)c2ccco2)C(=O)Nc2cccc(C(=O)O)c2)cc1,10.1,-6.3,-1.7,2.1,-2.7,1.2
CNC(=O)C[C@H]1C(=O)N(Cc2ccccc2)C[C@@H]1Cc1ccccc1,1.0,-12.4,0.1,1.2,2.5,-0.3
SMILES,M5 antag,CHRM4 antagonist,CHRM5 PAM,M4 ag,CHRM5 agonist,CHRM4 PAM
Cc1ccc2nc(SCC(=O)NC3CCS(=O)(=O)C3)[nH]c2c1 (stereo unspecified),-1.2,6.3,-3.8,-0.4,4.0,-0.1
CCCNC(=O)C1CCN(S(=O)(=O)c2c(C)noc2/C=C\c2ccc(OC)cc2)CC1,3.1,0.5,-4.6,1.6,0.5,-1.0
CCc1cccc(CC)c1N1C(=O)COCC1=O,6.3,-3.3,-1.6,0.3,-1.0,-3.3
CCOC(=O)C1CCCN(S(=O)(=O)CCNC(=O)c2ccc3c(c2)OCO3)C1 (stereo unspecified),7.6,-1.4,0.8,1.5,2.5,-0.5
N#Cc1c(-c2ccccc2)c(-c2ccccc2)n(Cc2ccco2)c1NC(=O)c1cccs1,-0.2,-2.0,29.1*,-0.9,-0.2,-0.9
O=C(C[n+]1ccc(Cc2ccccc2)cc1)Nc1ccc([N+](=O)[O-])cc1Cl,2.6,27.2*,-9.5,0.9,-9.8,-20.5
CCOC(=O)C1(C)CCN1C(=O)c1ccc(C(C)(C)C)cc1 (stereo unspecified),3.2,-7.9,-4.2,2.6,0.1,0.2
Cc1cc2nc(NCCCO)n(CC(=O)c3cc(C(C)(C)C)c(O)c(C(C)(C)C)c3)c2cc1C,2.9,-1.4,7.4,2.5,4.3,11.8
CN(C)CC1CC/C(=C\c2ccc(O)cc2)C1=O (stereo unspecified),9.9,38.5*,-8.3,8.0,3.1,-3.2
CCN(CC)CCCOC(=O)C1(c2ccccc2)CCCC1,99.5*,95.5*,-16.2,1.3,-11.5,-21.6
CCc1ccc(C2C(C#N)=C(N)SC(N)=C2C#N)cc1,0.3,0.6,-12.8,45.8*,15.8,-13.0
O=C(Nc1cnn(Cc2ccc(Cl)cc2Cl)c1)c1cc(-c2cccs2)on1,-3.3,5.3,3.0,0.5,4.5,30.7*
COC(=O)c1cc2c(ccn2-c2ccc(F)cc2)n1Cc1ccc(OC(C)=O)cc1,1.2,-9.3,6.4,1.0,7.4,29.2
COc1cc2c(C#N)c(N3CCc4ccccc4C3)nc(N)c2c(N)n1,1.4,-4.4,36.5*,1.4,16.4,9.5
CCN(CC)c1ccc(C(=C2C=CC(=[N+](CC)CC)C=C2)c2ccc(N(CC)CC)cc2)cc1,35.6*,43.1*,-17.2,11.2,19.2,-8.7
